From publication PMC3117328 (Chemistry & biology, 2009)

Experiments:
[1] = biological target: EF-G GTPase (70S ribosomes) (Escherichia coli, UniProt P0A7J7); assay: EF-G GTPase Pi release assay with MDCC-labeled PBP; format: biochemical
[2] = biological target: IF2 (70S initiation complex formation) (Escherichia coli, UniProt P0A7J7); assay: IF2^Cy3 fluorescence change assay; format: biochemical; settings: ThS, NoS at 1.5 µM (Figure 2A); precursors in dose response screen
[3] = test system: Escherichia coli in vitro coupled transcription-translation (GFP synthesis); assay: In vitro coupled transcription-translation; format: biochemical; settings: 5 µM ThS, 5 µM NoS, 25 µM GE2270T (Figure 4)
Summary of the method: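 E. coli lysate-based coupled transcription-translation system expressing GFP, ribosomes ~2 µM, run with or without test compound. After reaction, samples are moved to microtiter plates. GFP fluorescence is imaged on a laser scanner with blue-laser excitation and quantified from the images, with inhibition taken against the no-antibiotic reaction.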

[4] = biological target: EF-G GTPase (E. coli 70S ribosomes) (Escherichia coli, UniProt P0A7J7); format: biochemical; settings: compound 1 µM; 30 nM 70S ribosomes, 20 µM GTP, 60 nM protein
[5] = background statement, no reference given; cited from earlier work

Chain of EF-G GTPase (70S ribosomes) (P0A7J7 2-142): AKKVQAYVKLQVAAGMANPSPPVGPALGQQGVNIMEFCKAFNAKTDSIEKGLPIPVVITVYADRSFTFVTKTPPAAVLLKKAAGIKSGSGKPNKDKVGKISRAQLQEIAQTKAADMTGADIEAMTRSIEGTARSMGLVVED
Chain of IF2 (70S initiation complex formation) (P0A7J7 2-142, one chain of several): as the sequence (P0A7J7 2-142) above
Chain of EF-G GTPase (E. coli 70S ribosomes) (P0A7J7 2-142): as above

Row | Molecule | EC50 [1] [nM] | inhibition of the IF2^Cy3 fluorescence increase on 70SIC formation (in words) [2] | inhibition of GFP synthesis in the in vitro TT assay [3] | inhibition of EF-G GTPase activity (Malachite Green) [4] | bioavailability [5]
1 | C/C=C(\NC(=O)c1csc(-c2csc(-c3ccc4c(n3)-c3csc(n3)[C@H]([C@@H](C)O)NC(=O)c3csc(n3)[C@H](C(C)C)NC(=O)c3csc(n3)/C(=C/C)NC(=O)[C@H]([C@@H](C)O)NC(=O)c3csc-4n3)n2)n1)C(=O)NC[C@@H](C)O [MiC, micrococcin] | 110 | – | – | – | –
2 | C=C(NC(=O)c1csc(-c2nc3c(cc2O)-c2nc(cs2)C(=O)N[C@@H]([C@@H](C)O)C(=O)N/C(=C\C)c2nc(cs2)C(=O)N[C@H]2C[C@H](O)C(=O)OCc4cccc5[nH]c(c(C)c45)C(=O)SC[C@H](NC(=O)c4csc2n4)c2nc-3cs2)n1)C(N)=O [NoS, nosiheptide] | 40 | inhibited | potent inhibitors | – | –
3 | C=C(NC(=O)C(=C)NC(=O)c1csc(C2=N[C@@H]3c4csc(n4)[C@H]4NC(=O)c5csc(n5)[C@H]([C@](C)(O)[C@@H](C)O)NC(=O)[C@H]5CSC(=N5)/C(=C/C)NC(=O)[C@H]([C@@H](C)O)NC(=O)c5csc(n5)[C@]3(CC2)NC(=O)[C@H](C)NC(=O)C(=C)NC(=O)[C@H](C)NC(=O)[C@H]([C@@H](C)CC)N[C@@H]2C=Cc3c([C@H](C)O)cc(nc3[C@H]2O)C(=O)O[C@@H]4C)n1)C(N)=O [ThS, thiostrepton] | – | inhibited | potent inhibitors | almost completely abolished | poor
4 | GE2270T | – | – | potent inhibitors | – | –
